Measurements published in ChEMBL document CHEMBL1759837, “Studies on chemical modification and biology of a natural product, gambogic acid (III): determination of the essential pharmacophore for biological activity” (Eur J Med Chem, 2011).

Tests used:
MCF7 = assay: Antiproliferative activity against human MCF7 cells after 24 hrs by MTT assay; type: functional, cell-based; details: MCF7, 24 h
Outline: (§1)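 Cells grown at 37 °C in humidified 5% CO2 with benzylpenicillin and streptomycin. Compounds came from 0.01 mol/L DMSO stocks and were tested at eight two-fold dilutions in triplicate, with medium-only controls, for 24 h. MTT absorbance was read at 570 nm. Survival = A_treatment/A_control × 100. IC50 is the concentration giving 50% viability inhibition, as the mean of two separate experiments.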

BGC-823 = assay: Antiproliferative activity against human BGC823 cells after 24 hrs by MTT assay; type: functional, cell-based; details: BGC-823, 24 h; outline: as §1
SMMC-7721 = assay: Antiproliferative activity against human SMMC7721 cells after 24 hrs by MTT assay; type: functional, cell-based; details: SMMC-7721, 24 h; outline: as §1
HepG2 = assay: Antiproliferative activity against human HepG2 cells after 24 hrs by MTT assay; type: functional, cell-based; details: HepG2, 24 h
Outline: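 Tetrazolium MTT viability test; cells exposed to compound 24 h, absorbance read at 570 nm. Survival ratio = A treated / A control × 100%; IC50 is the concentration giving 50% loss of viability. Eight concentrations in two-fold dilutions, triplicate wells, mean of two separate experiments. Compounds dissolved in DMSO (0.01 mol/L stock); control wells received medium only.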

Mus musculus = assay: Toxicity in Kunming mouse xenografted with human HepG2 cells assessed as change in body weight at 20 mg/kg, iv administered 24 hrs after tumor implantation one dose per two day for total of four treatment measured after 24 hrs last postdose (reference value: 20.90 +/- 1.29 g); details: in vivo
[1] = system: Heps hepatoma (Mus musculus); assay: Antitumor activity against murine Heps hepatoma cells transplanted in Kunming mouse assessed as tumor growth inhibition at 20 mg/kg, iv administered 24 hrs after tumor implantation one dose per two day for total of four treatment measured after 24 hrs last postdose relative to control

| SMILES | IC50 (MCF7) [µM] | IC50 (BGC-823) [µM] | IC50 (SMMC-7721) [µM] | IC50 (HepG2) [µM] | Activity (Mus musculus) [g] | inhibition in vivo at 20 mg/kg [1] [%] |
| --- | --- | --- | --- | --- | --- | --- |
| CC(C)=CCC12OC(C)(C)C3CC(C=C4C(=O)CC(C)OC431)C2=O (stereo not drawn) | 68.3 | 81.1 | 147 | 95 | – | – |
| CC(C)=CCC[C@]1(C)C=Cc2c(O)c3c(c(CC=C(C)C)c2O1)O[C@]12C(=C[C@@H]4C[C@H]1C(C)(C)O[C@@]2(C/C=C(/C)C(=O)O)C4=O)C3=O [GAMBOGIC ACID] | 2.19 | 2.35 | 3.2 | – | 27.6 | 45.3 |
| CC(C)=CCC12OC(C)(C)C3CC(C=C4C(=O)c5ccc(O)cc5OC431)C2=O (stereo not drawn) | 12.4 | 17.6 | 12.3 | 23.4 | – | – |
